Converted amounts (≈) assume the structure as drawn. The source made the active and inactive calls. No cut-off for these calls is given here.
Tests used:
Format in all cases: functional
[1] = tested on: Mycobacterium tuberculosis; assay: Induction of drug resistance in Mycobacterium tuberculosis H37Ra at 10 to 16 fold MIC; details: time 4-5 weeks
In short: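 Exponential-phase H37Ra, about 10⁷ bacteria, plated on 7H11 agar with compound at 10x and 16x MIC. Incubated 4–5 weeks at 37 °C. Frequency calculated as mutant colonies divided by total cells plated. Clones confirmed by PCR and Sanger sequencing of atp genes and rv0678.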

[2] = tested on: Mycobacterium tuberculosis; assay: Antibacterial activity against Bedaquiline- sensitive Mycobacterium tuberculosis H37Ra harboring atpB.K179N_01 mutant incubated for 7 days by resazurin staining based microtiter assay; details: time 7 day
In short: (§1)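 Resazurin microtiter assay on H37Ra atpB K179N mutants and wild type, using exponential cultures diluted to OD 0.02. 3-fold serial dilution from 10 µM (0.002–10 µM), in triplicate. After 7 days, 0.02% resazurin added for 24 h, then fluorescence read (ex 530/em 590 nm). MIC taken from four-parameter variable-slope nonlinear regression.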

[3] = tested on: Mycobacterium tuberculosis; assay: Antibacterial activity against Bedaquiline- sensitive Mycobacterium tuberculosis H37Ra harboring atpB.K179N_02 mutant incubated for 7 days by resazurin staining based microtiter assay; details: time 7 day; in short: as §1

| Structure (SMILES) | Activity [1] | MIC [2] | MIC [3] |
| --- | --- | --- | --- |
| COc1ccc(-c2c(NCc3ccccn3)c(=O)c2=O)cc1 | Active | – | – |
| COc1nc2ccc(Br)cc2cc1[C@@H](c1ccccc1)[C@@](O)(CCN(C)C)c1cccc2ccccc12 [BEDAQUILINE] | – | 0.11 µM (≈ 0.0611 µg/mL) | 0.12 µM (≈ 0.0667 µg/mL) |
| O=c1c(NCc2ccccn2)c(-c2ccc(N3CCCCC3)cc2)c1=O | Active | – | – |

Source: ChEMBL document CHEMBL5390255, “Expanding the squaramide library as mycobacterial ATP synthase inhibitors: Innovative synthetic pathway and biological evaluation” (Bioorg Med Chem, 2023)
